Assay outcomes deposited in PubChem BioAssay by Broad Institute.
Many of the other results were omitted from the sample, so hits are more common in it than they were.
INS-1E rescue = INS-1E beta cell protection from cytokine death | INS-1E cytokine-induced death, ATP luminescence, 48 h; normalised: neutral wells 0, positive control 100 | protection from cytokine-induced ATP loss, % at 10 µM | 20,000 compounds, 0.1% hits;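 active = mean replicate protection from cytokine-induced ATP loss at least 50% and at least 75% of replicates each reaching 50%; inconclusive = meets only one of the two criteria, mean or replicate share; inactive = fails both the mean and replicate share criteria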
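Material: INS-1E rat cells; Quantity: 8000 cells/well; Buffer or medium: phenol-red-free RPMI with 5% fetal bovine serum; Probe or stimulus: cytokine cocktail of IFN-γ, TNF-α and IL-1β; Compound dosing: single test concentration per compound, delivered by pin transfer; Incubation: 48 h co-treatment, 10 min post-lysis read; Signal: CellTiter-Glo luminescence.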
YB-1 expression = YB-1 expression inhibition. delta delta Cp (YB-1 minus CDIP) (concentration not given with the values). 30,000 compounds, 0.37% hits. U2OS, qRT-PCR YB-1 vs CDIP delta delta Cp, 16 h; stronger effect = higher value; zero = DMSO, each unit about twofold;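 active = delta delta Cp rounded down to an integer at or above 3, about 3 SD of DMSO wells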;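 also: higher means less YB-1 transcript or more CDIP transcript relative to DMSO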
T cruzi intra = inhibitors of intracellular Trypanosoma cruzi; intracellular Trypanosoma cruzi in host cells, plate reader; activity score (inhibition), % at 5.01 µM; 22,000 compounds, 4.9% hits; in the data active = activity score above about 55%; inconclusive = no clear call, values can overlap the other calls;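 also: parasites and compound incubated about four days before reading; 0% = median of neutral control wells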
* marks the source's active call; other numbers are inactive results; ? = inconclusive; nt = no result given.

SMILES	INS-1E rescue	YB-1 expression	T cruzi intra
C[C@H]1CN([C@@H](C)CO)C(=O)c2cccc(NS(=O)(=O)c3ccccc3)c2O[C@H]1CN(C)Cc1ccc(C(F)(F)F)cc1	0	0.15	31
CCCCc1c(-c2ccc(O)cc2)[nH]c2nccnc12	nt	3.3*	nt
C[C@H]1CN([C@@H](C)CO)C(=O)c2cccc(NC(=O)C3CC3)c2O[C@H]1CN(C)Cc1ccccc1	3	0.21	-23
CC(C)NC(=O)Nc1ccc2c(c1)CC(=O)N([C@H](C)CO)C[C@H](C)[C@H](CN(C)Cc1ccc(-c3ccccc3)cc1)O2	-21	-0.019	67*
C[C@@H]1CN([C@H](C)CO)C(=O)c2cc(NC(=O)Nc3cccc4ccccc34)ccc2O[C@H]1CN(C)Cc1ccc(-c2ccccc2)cc1	-12	-0.11	86*
C[C@@H]1CCCCO[C@@H](CN(C)Cc2ccc(Cl)c(Cl)c2)[C@@H](C)CN([C@H](C)CO)C(=O)c2cc(NS(=O)(=O)c3ccc(Cl)cc3)ccc2O1	-13	0.3	72*
COc1ccc([Si](C)(C)[C@H]2[C@H](CCO)O[C@@]3(C(=O)N(Cc4cccc(N5CCC5=O)c4)c4ccccc43)[C@@H]2C)cc1	nt	-0.037	nt
Cc1ccc(S(=O)(=O)Nc2ccc3c(c2)CC(=O)N([C@H](C)CO)C[C@@H](C)[C@@H](CN(C)Cc2ccc(Cl)c(Cl)c2)O3)cc1	-51	0.071	71*
C[C@H](CO)N1C[C@H](C)[C@H](CN(C)C)Oc2ccc(NC(=O)CCCN(C)C)cc2C1=O	nt	-0.021	4
C[C@H]1CN([C@@H](C)CO)C(=O)c2cccc(NC(=O)c3nc4ccccc4s3)c2O[C@@H]1CN(C)S(=O)(=O)c1ccccc1	-13	0.25	73*
CCOC(=O)c1c(C(C)(C)C)oc2ccc(OCC(=O)OC)cc12	nt	-0.37	nt
NNC(=O)c1ccc(COc2cc(Cl)ccc2Cl)o1	nt	0.18	9
CNC[C@@H]1Oc2c(NC(=O)c3ccc(-c4nccs4)cc3)cccc2C(=O)N([C@@H](C)CO)C[C@@H]1C	3	-0.12	0
C[C@H]1CN([C@@H](C)CO)C(=O)Cc2cc(NC(=O)Nc3ccc4c(c3)OCO4)ccc2O[C@H]1CN(C)Cc1ccccc1	-6	0.034	5
C[C@@H]1CN([C@H](C)CO)C(=O)Cc2cc(NS(=O)(=O)c3ccc(Cl)cc3)ccc2O[C@@H]1CN(C)S(=O)(=O)c1cccs1	-5	0.078	74*
CC(C)NC(=O)N(C)C[C@@H]1Oc2ncc(C#Cc3ccc(F)cc3)cc2C(=O)N([C@H](C)CO)C[C@@H]1C	-5	-0.39	10
C[C@@H]1CCCCO[C@H](CN(C)C(=O)Nc2ccccc2)[C@@H](C)CN([C@H](C)CO)C(=O)c2cc(NS(=O)(=O)c3ccc(F)cc3)ccc2O1	2	0.39	7
CC(C)NC(=O)N(C)C[C@@H]1OCc2cnnn2CCCC(=O)N([C@@H](C)CO)C[C@@H]1C	nt	0.042	-17
C[C@@H]1O[C@@H](Oc2cc(O)c3c(=O)c(-c4ccc(O)cc4)coc3c2)[C@H](O)[C@H](O)[C@H]1O	nt	3.9*	nt
C[C@@H]1CN([C@@H](C)CO)C(=O)Cc2cc(NC(=O)Cc3cn(C)c4ccccc34)ccc2O[C@@H]1CN(C)Cc1ccc(Cl)c(Cl)c1	-46	-0.26	69*
C[C@@H]1CN([C@H](C)CO)C(=O)c2cc(NC(=O)Cc3ccccc3)ccc2O[C@@H]1CN(C)S(=O)(=O)c1ccccc1	-2	18*	0
C[C@H](CO)N1C[C@H](C)[C@@H](CN(C)Cc2ccc(-c3ccccc3)cc2)Oc2c(NC(=O)NC3CCCCC3)cccc2C1=O	-19	0.1	68*
C[C@@H]1CCCCO[C@@H](CN(C)S(=O)(=O)c2cn(C)cn2)[C@@H](C)CN([C@H](C)CO)C(=O)c2cc(NS(=O)(=O)c3ccc(Cl)cc3)ccc2O1	18	-0.48	-31
Cc1noc(C)c1S(=O)(=O)Nc1cccc2c1O[C@@H](CN(C)S(=O)(=O)c1ccccc1)[C@@H](C)CN([C@H](C)CO)C2=O	10	-0.49	-19
C[C@H]1CN([C@@H](C)CO)C(=O)c2cccc(NC(=O)Nc3ccc(C(F)(F)F)cc3)c2O[C@@H]1CN(C)Cc1ccc2c(c1)OCO2	-13	-0.035	52
SMILES	INS-1E rescue	YB-1 expression	T cruzi intra
Cc1noc(C)c1NC(=O)Nc1cccc2c1O[C@@H](CN(C)Cc1ccc(Cl)c(Cl)c1)[C@@H](C)CN([C@H](C)CO)C2=O	-8	1	11
C[C@H]1CN([C@@H](C)CO)C(=O)c2cc(NS(=O)(=O)c3ccc(F)cc3)ccc2O[C@@H]1CN(C)S(=O)(=O)c1ccc(Cl)cc1	0	-0.4	5
C[C@@H]1CN([C@@H](C)CO)C(=O)c2cccc(NC(=O)c3ccc(-c4nccs4)cc3)c2O[C@H]1CN(C)C(=O)Nc1ccc(C(F)(F)F)cc1	1	-0.0014	68*
C[C@H]1CN([C@@H](C)CO)C(=O)c2cc(NS(=O)(=O)c3ccc(Cl)cc3)ccc2O[C@@H]1CN(C)C(=O)Nc1cccc2ccccc12	nt	0.022	-14
C[C@@H]1CN([C@H](C)CO)C(=O)c2cccc(NC(=O)Nc3ccc4c(c3)OCO4)c2O[C@H]1CN(C)Cc1ccc(C(F)(F)F)cc1	-7	-0.064	9
C[C@H](CO)N1C[C@H](C)[C@H](CN(C)Cc2ccc(C(F)(F)F)cc2)Oc2ccc(NC(=O)Nc3cccc4ccccc34)cc2C1=O	nt	-0.81	49
C[C@@H]1CN([C@@H](C)CO)C(=O)c2cccc(NS(=O)(=O)c3cn(C)cn3)c2O[C@@H]1CN(C)S(C)(=O)=O	6	0.29	-31
Cc1ccc(S(=O)(=O)N(C)C[C@H]2Oc3ccc(NC(=O)Nc4c(C)noc4C)cc3CC(=O)N([C@@H](C)CO)C[C@H]2C)cc1	-1	9.8*	-1
C[C@@H]1CN([C@@H](C)CO)C(=O)c2cc(NC(=O)CCCCCC(=O)Nc3ccccc3N)ccc2O[C@H]1CN(C)CC1CCCCC1	-9	0.16	21
Cc1ccc(S(=O)(=O)N(C)C[C@H]2Oc3c(NC(=O)Nc4ccc(C(F)(F)F)cc4)cccc3C(=O)N([C@H](C)CO)C[C@H]2C)cc1	-36	0.84	38
C[C@@H]1CN([C@H](C)CO)C(=O)c2cccc(NS(=O)(=O)c3cccs3)c2O[C@@H]1CN(C)C(=O)Nc1ccc(F)cc1	2	-0.067	17
Cc1noc(C)c1NC(=O)Nc1ccc2c(c1)C(=O)N([C@@H](C)CO)C[C@@H](C)[C@@H](CN(C)C(=O)NC(C)C)O2	-1	-0.25	-33
C[C@H](CO)N1C[C@H](C)[C@H](CN(C)S(=O)(=O)c2cccs2)Oc2ncc(C#CCN(C)C)cc2C1=O	nt	0.3	1
Cc1noc(C)c1NC(=O)Nc1ccc2c(c1)CC(=O)N([C@@H](C)CO)C[C@H](C)[C@H](CN(C)C(=O)NC(C)C)O2	6	0.12	-6
